Assay results published in ChEMBL document CHEMBL4196121, “Meridianin D Analogues Display Antibiofilm Activity against MRSA and Increase Colistin Efficacy in Gram-Negative Bacteria” (ACS Med Chem Lett, 2018).
pEC50, pIC50: −log10 of the molar value. The source made the active and inactive calls. The rule behind the calls is not given here.

Columns and labels:
[1] = test system: Acinetobacter baumannii; assay: Antibacterial activity against Acinetobacter baumannii isolate 4106 after 16 hrs by broth microdilution assay; assay type: organism-based
[2] = test system: Staphylococcus aureus; assay: Antibiofilm activity against methicillin-resistant Staphylococcus aureus ATCC 43300 at < 60 uM after 16 hrs by broth microdilution assay; assay type: functional, organism-based
[3] = test system: Acinetobacter baumannii; assay: Antibacterial activity against Acinetobacter baumannii isolate 3941 after 16 hrs by broth microdilution assay; assay type: organism-based
[4] = test system: Acinetobacter baumannii; assay: Antibacterial activity against Acinetobacter baumannii ATCC 19606 after 16 hrs by broth microdilution assay; assay type: organism-based, ATCC 19606 = CIP 70.34 = JCM 6841; conditions: for MIC: […]
[5] = test system: Staphylococcus aureus; assay: Potentiation of vancomycin-induced antibacterial activity against methicillin-resistant Staphylococcus aureus ATCC 43300 assessed as dispersion of preformed biofilm after 24 hrs by crystal violet staining based method; assay type: functional, organism-based; conditions: ATCC 43300, 24 h
[6] = test system: Klebsiella pneumoniae; assay: Antibacterial activity against Klebsiella pneumoniae isolate B9 after 16 hrs by broth microdilution assay; conditions: in vivo
[7] = test system: Staphylococcus aureus; assay: Antibiofilm activity against methicillin-resistant Staphylococcus aureus ATCC 43300 assessed induction of dispersion of preformed biofilm after 24 hrs by crystal violet staining based method; assay type: functional, organism-based; conditions: ATCC 43300, 24 h
[8] = test system: Staphylococcus aureus; assay: Effect on planktonic growth of methicillin-resistant Staphylococcus aureus ATCC 43300 at 60 uM after 16 hrs by broth microdilution assay; assay type: organism-based
[9] = test system: Acinetobacter baumannii; assay: Antibacterial activity against Acinetobacter baumannii isolate 5075 after 16 hrs by broth microdilution assay; assay type: organism-based
[10] = test system: Klebsiella pneumoniae; assay: Antibacterial activity against Klebsiella pneumoniae ATCC 2146 expressing NDM1 gene after 16 hrs by broth microdilution assay; assay type: organism-based; conditions: for Activity: in vitro; for MIC: […]
[11] = test system: Staphylococcus aureus; assay: Antibacterial activity against methicillin-resistant Staphylococcus aureus ATCC 43300 after 16 hrs by broth microdilution assay; assay type: functional; conditions: ATCC 43300, 16 h
[12] = test system: Klebsiella pneumoniae; assay: Antibacterial activity against Klebsiella pneumoniae isolate C3 after 16 hrs by broth microdilution assay; conditions: for MIC: […]
[13] = test system: Acinetobacter baumannii; assay: Antibacterial activity against Acinetobacter baumannii ATCC 17978 after 16 hrs by broth microdilution assay; assay type: organism-based
[14] = test system: Acinetobacter baumannii; assay: Antibacterial activity against Acinetobacter baumannii ATCC 17978 expressing mcr1 gene after 16 hrs by broth microdilution assay; assay type: organism-based; conditions: in vitro
[15] = test system: Klebsiella pneumoniae; assay: Potentiation of colistin-induced antimicrobial activity against Klebsiella pneumoniae isolate B9 after 16 hrs in presence of 0.01% triton X-100 by broth microdilution assay; assay type: functional, organism-based
[16] = test system: Acinetobacter baumannii; assay: Potentiation of colistin-induced antimicrobial activity against Acinetobacter baumannii ATCC 19606 assessed as fold reduction in colistin MIC after 16 hrs by broth microdilution assay; assay type: functional, ATCC 19606 = CIP 70.34 = JCM 6841
In short: (§1)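 Analogue at a fixed 60 μM unless otherwise noted, combined with colistin against the Gram-negative strain. Potentiation is read as the fold reduction in colistin MIC relative to colistin alone. A. baumannii 3941/4106 and K. pneumoniae C3/B9 are primary clinical isolates with genomically encoded colistin resistance.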

[17] = test system: Klebsiella pneumoniae; assay: Potentiation of colistin-induced antimicrobial activity against Klebsiella pneumoniae ATCC 2146 expressing NDM1 gene assessed as fold reduction in colistin MIC after 16 hrs by broth microdilution assay; assay type: functional; in short: as §1
[18] = test system: Staphylococcus aureus; assay: Inhibition of biofilm formation in methicillin-resistant Staphylococcus aureus ATCC 43300 after 24 hrs by crystal violet staining based method; assay type: functional, organism-based; conditions: ATCC 43300, 24 h
In short: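 Read-out is the IC50, taken as the compound concentration that inhibits 50% of MRSA 43300 biofilm formation.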

[19] = test system: Acinetobacter baumannii; assay: Potentiation of colistin-induced antimicrobial activity against Acinetobacter baumannii isolate 4106 after 16 hrs in presence of 0.01% triton X-100 by broth microdilution assay; assay type: functional, organism-based
[20] = test system: Klebsiella pneumoniae; assay: Potentiation of colistin-induced antimicrobial activity against Klebsiella pneumoniae isolate B9 after 16 hrs by broth microdilution assay; assay type: functional, organism-based; in short: as §1
[21] = test system: Acinetobacter baumannii; assay: Potentiation of colistin-induced antimicrobial activity against Acinetobacter baumannii ATCC 17978 expressing mcr1 gene assessed as fold reduction in colistin MIC after 16 hrs by broth microdilution assay; assay type: functional; in short: as §1
[22] = test system: Escherichia coli; assay: Antibacterial activity against Escherichia coli ATCC 25922 expressing mcr1 gene after 16 hrs by broth microdilution assay; assay type: organism-based; conditions: in vitro
[23] = test system: Klebsiella pneumoniae; assay: Potentiation of colistin-induced antimicrobial activity against Klebsiella pneumoniae isolate B9 assessed as fold reduction in colistin MIC after 16 hrs by broth microdilution assay; assay type: functional; in short: as §1
[24] = test system: Escherichia coli; assay: Antibacterial activity against Escherichia coli ATCC 25922 after 16 hrs by broth microdilution assay; assay type: organism-based
[25] = test system: Acinetobacter baumannii; assay: Potentiation of colistin-induced antimicrobial activity against Acinetobacter baumannii isolate 3941 after 16 hrs by broth microdilution assay; assay type: functional, organism-based; in short: as §1
[26] = test system: Escherichia coli; assay: Potentiation of colistin-induced antimicrobial activity against Escherichia coli ATCC 25922 assessed as fold reduction in colistin MIC after 16 hrs by broth microdilution assay; assay type: functional; in short: as §1
[27] = test system: Acinetobacter baumannii; assay: Potentiation of colistin-induced antimicrobial activity against Acinetobacter baumannii ATCC 17978 assessed as fold reduction in colistin MIC after 16 hrs by broth microdilution assay; assay type: functional; in short: as §1
[28] = test system: Acinetobacter baumannii; assay: Potentiation of colistin-induced antimicrobial activity against Acinetobacter baumannii isolate 4106 assessed as fold reduction in colistin MIC after 16 hrs by broth microdilution assay; assay type: functional; in short: as §1
[29] = test system: Acinetobacter baumannii; assay: Potentiation of colistin-induced antimicrobial activity against Acinetobacter baumannii isolate 5075 assessed as fold reduction in colistin MIC after 16 hrs by broth microdilution assay; assay type: functional; in short: as §1
[30] = test system: Escherichia coli; assay: Potentiation of colistin-induced antimicrobial activity against Escherichia coli ATCC 25922 expressing mcr1 gene assessed as fold reduction in colistin MIC after 16 hrs by broth microdilution assay; assay type: functional; in short: as §1
[31] = test system: Klebsiella pneumoniae; assay: Potentiation of colistin-induced antimicrobial activity against Klebsiella pneumoniae isolate C3 assessed as fold reduction in colistin MIC after 16 hrs by broth microdilution assay; assay type: functional; in short: as §1
[32] = test system: Enterococcus faecium; assay: Antibacterial activity against vancomycin-resistant Enterococcus faecium ATCC 51559 after 16 hrs by broth microdilution assay; assay type: functional; conditions: ATCC 51559, 16 h
[33] = test system: Staphylococcus aureus; assay: Antibacterial activity against methicillin-resistant Staphylococcus aureus ATCC 1556 after 16 hrs by broth microdilution assay; assay type: functional; conditions: ATCC 1556, 16 h
[34] = test system: Staphylococcus aureus; assay: Antibiofilm activity against methicillin-resistant Staphylococcus aureus ATCC 43300 assessed as dispersion of preformed biofilm at 80 uM after 24 hrs by crystal violet staining based method relative to control; assay type: functional
[35] = test system: Staphylococcus aureus; assay: Antibacterial activity against methicillin-resistant Staphylococcus aureus ATCC 6538 after 16 hrs by broth microdilution assay; assay type: functional; conditions: ATCC 6538, 16 h
[36] = test system: Staphylococcus aureus; assay: Antibiofilm activity against methicillin-resistant Staphylococcus aureus ATCC 43300 assessed as dispersion of preformed biofilm after 24 hrs by crystal violet staining based method

Cl.Nc1nc(-c2c[nH]c3ccc(Br)cc23)c[nH]1
Activity [1]: Toxic | Activity [2]: inactive | Activity [3]: Toxic | Activity [4]: Toxic | pEC50 [5]: < 4.00 | Activity [6]: Toxic | pEC50 [7]: 3.99 | Activity [8]: Toxic | Activity [9]: Toxic | Activity [10]: Toxic | MIC [11]: 25 µM | Activity [12]: Toxic | Activity [13]: Toxic

CCNc1nccc(-c2c[nH]c3ccc(Br)cc23)n1.Cl
MIC [14]: > 200 µM | Activity [15]: inactive | MIC [1]: > 200 µM | fold change (FC) [16]: 16 | fold change (FC) [17]: 16 | pIC50 [18]: 4.61 | MIC [3]: > 200 µM | Activity [19]: inactive | Activity [20]: Active | fold change (FC) [21]: 128 | MIC [4]: > 200 µM | pEC50 [5]: 4.18 | MIC [22]: > 200 µM | fold change (FC) [23]: 512 | MIC [6]: > 200 µM | pEC50 [7]: 4.12 | MIC [24]: > 200 µM | MIC [9]: > 200 µM | Activity [25]: Active | MIC [10]: > 200 µM | fold change (FC) [26]: 8 | fold change (FC) [27]: 16 | fold change (FC) [28]: 512 | fold change (FC) [29]: 16 | MIC [11]: 50 µM | MIC [12]: > 200 µM | MIC [13]: > 200 µM | fold change (FC) [30]: 16 | fold change (FC) [31]: 512

Brc1ccc2[nH]cc(-c3ccnc(NCc4ccccc4)n3)c2c1.Cl
MIC [14]: > 200 µM | Activity [15]: inactive | MIC [1]: > 200 µM | fold change (FC) [16]: 16 | MIC [32]: 25 µM | pIC50 [18]: 5.02 | MIC [3]: > 200 µM | Activity [19]: inactive | MIC [4]: > 200 µM | pEC50 [5]: < 4.10 | MIC [22]: > 200 µM | MIC [6]: > 200 µM | pEC50 [7]: < 4.10 | MIC [24]: > 200 µM | MIC [9]: > 200 µM | Activity [25]: Active | MIC [10]: > 200 µM | MIC [33]: 6.25 µM | Activity [34]: 26.2% | MIC [35]: 6.25 µM | fold change (FC) [27]: 16 | MIC [11]: 6.25 µM | MIC [12]: > 200 µM | MIC [13]: > 200 µM | fold change (FC) [31]: 512

CCCCn1cc(-c2ccnc(N)n2)c2cc(Br)ccc21.Cl
MIC [14]: > 200 µM | MIC [1]: > 200 µM | fold change (FC) [16]: 16 | pIC50 [18]: 4.42 | MIC [3]: > 200 µM | MIC [4]: > 200 µM | MIC [22]: > 200 µM | MIC [6]: > 200 µM | EC50 [36]: Not Active | pEC50 [7]: < 3.80 | MIC [24]: > 200 µM | MIC [9]: > 200 µM | MIC [10]: > 200 µM | fold change (FC) [26]: 16 | fold change (FC) [27]: 16 | MIC [11]: 50 µM | MIC [12]: > 200 µM | MIC [13]: > 200 µM

Cl.Nc1nc(-c2c[nH]c3cc(Br)ccc23)c[nH]1
Activity [1]: Toxic | Activity [2]: inactive | Activity [3]: Toxic | Activity [4]: Toxic | pEC50 [5]: < 4.00 | Activity [6]: Toxic | pEC50 [7]: 4.00 | Activity [8]: Toxic | Activity [9]: Toxic | Activity [10]: Toxic | MIC [11]: 25 µM | Activity [12]: Toxic | Activity [13]: Toxic

CNc1nccc(-c2c[nH]c3ccc(Br)cc23)n1.Cl
MIC [14]: > 200 µM | MIC [1]: > 200 µM | fold change (FC) [16]: 16 | pIC50 [18]: 4.54 | MIC [3]: > 200 µM | Activity [20]: Active | MIC [4]: > 200 µM | pEC50 [5]: 4.15 | MIC [22]: > 200 µM | MIC [6]: > 200 µM | pEC50 [7]: 4.14 | MIC [24]: > 200 µM | MIC [9]: > 200 µM | MIC [10]: > 200 µM | MIC [11]: 100 µM | MIC [12]: > 200 µM | MIC [13]: > 200 µM | fold change (FC) [31]: 512
